# Shown are actives, neighbours in structure and some others; about 1.6% of the full set was active somewhere.
# eIF4E 4G PPI – eIF4E–eIF4G protein interaction inhibitors, primary screen, biochemical, uHTS, TR-FRET, eIF4GI fragment | Eukaryotic translation initiation factor 4E (Mus musculus) + Eukaryotic translation … | TR-FRET eIF4E-eIF4GI(517-606) binding, 2 h | inhibition, % at 21.7 µM | actives 0.37% (n = 220,000) | AID 782, 2007;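 note: 0% = full FRET control wells and 100% = background wells lacking eIF4GI fragment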
# 14-3-3 Bad inh – inhibitors of 14-3-3 zeta/Bad binding, primary screen, biochemical, TR-FRET, bovine 14-3-3 zeta; 14-3-3 protein zeta/delta (Bos taurus), P63103; actives 0.71% (n = 220,000); inhibition, % at 21.7 µM; TR-FRET 14-3-3zeta/Dy647-pBad peptide displacement, 1 h;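 active = inhibition above about 70%, limit read from the data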;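 note: 0% = full 14-3-3 plus peptide FRET controls and 100% = background without 14-3-3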
# p47phox inh – p47phox/p22phox peptide binding inhibitors, primary screen, biochemical, uHTS, NADPH oxidase regulatory subunit; Neutrophil cytosol factor 1 (Homo sapiens), P14598; actives 0.53% (n = 220,000); fluorescence polarization, 2 h; AID 1274, 2008; inhibition, % at 24.7 µM;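 note: 0% = p47phox with labelled peptide and 100% = labelled peptide alone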
# Target sequence (P14598 whole entry, looked up): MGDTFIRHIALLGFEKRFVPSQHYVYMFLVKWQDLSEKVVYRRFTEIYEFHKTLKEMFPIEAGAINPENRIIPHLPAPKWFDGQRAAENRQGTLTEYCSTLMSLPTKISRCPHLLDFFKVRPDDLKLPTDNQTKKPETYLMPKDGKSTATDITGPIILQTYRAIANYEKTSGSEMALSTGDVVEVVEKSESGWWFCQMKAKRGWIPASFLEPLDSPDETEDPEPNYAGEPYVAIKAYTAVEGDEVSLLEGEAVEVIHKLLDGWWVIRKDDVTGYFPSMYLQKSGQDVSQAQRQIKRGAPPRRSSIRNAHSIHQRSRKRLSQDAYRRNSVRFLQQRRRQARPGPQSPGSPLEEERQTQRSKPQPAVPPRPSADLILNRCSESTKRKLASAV
# SUMO HTRF inh – inhibitors of in vitro SUMOylation cascade, primary screen, biochemical, HTRF, uHTS; HTRF SUMOylation assay, SAE1/SAE2 + UBC9; inhibition, % at 35 µM; actives 0.36% (n = 290,000); in the data active = inhibition above about 50%, passing the limit was not always enough
# Target sequence (P63279 whole entry, looked up): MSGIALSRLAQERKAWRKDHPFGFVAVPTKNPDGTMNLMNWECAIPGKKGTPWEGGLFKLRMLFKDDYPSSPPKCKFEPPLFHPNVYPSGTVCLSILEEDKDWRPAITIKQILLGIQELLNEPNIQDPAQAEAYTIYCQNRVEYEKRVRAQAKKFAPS
# p97 inhibitor – inhibitors of human p97 ATPase, primary screen, biochemical. Transitional endoplasmic reticulum ATPase (Homo sapiens), P55072. recombinant p97 ATPase, Kinase-Glo ATP luminescence, 3 h. inhibition, % at 8 µM. actives 0.42% (n = 220,000). AID 1481, 2009; in the data active = inhibition above about 15%;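 note: 0% = DMSO vehicle and 100% = wells lacking enzyme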
# Tb MetRS inh – T. brucei MetRS inhibitors, primary screen, biochemical, luminescence. methionyl-tRNA synthetase (Trypanosoma brucei brucei). purified T. brucei MetRS, ATP depletion, Kinase-Glo luminescence. inhibition, % at 11.9 µM. actives 0.4% (n = 360,000);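 active = inhibition above a per-plate cutoff of the control wells' mean inhibition plus 3 SD, cut at about 5.5% in these data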;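 note: 0% = DMSO wells median and 100% = median of wells with control inhibitor compound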
#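 Measured by: Kinase-Glo luciferase luminescence reporting remaining unconsumed ATP. Material: purified T. brucei MetRS enzyme. Doses: 11.9 µM compound single dose, 0.9% DMSO. Medium: HEPES buffer containing pyrophosphatase, BSA, spermine, DTT. Times: 15 min preincubation, 2 h reaction, all 25 °C. Reagent: methionine, ATP and bulk E. coli tRNA.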
# Active calls of the source: *; . = not tested or not shown; [ ] = dose if it differs, or a comment.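 Rule for the calls, unless noted: active = inhibition above about 30% (limit read from the data); inactive = the rest.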
SMILES,eIF4E 4G PPI,14-3-3 Bad inh,p47phox inh,SUMO HTRF inh,p97 inhibitor,Tb MetRS inh
COc1ccc(C(C)=O)cc1COC(=O)c1ccc(OCc2c(C)noc2C)cc1,-37,73*,7,26,-2,0
O=C(N/N=C/c1ccc([N+](=O)[O-])o1)c1cc(-c2ccc(-c3ccccc3)cc2)nc2ccccc12,7,-13,-46,62*,7,0
O=C(C(O)c1ccccc1)N1N=C(c2ccccc2)CC1(O)C(F)(F)F (centres undefined),.,.,.,10,.,0
O=C(CN1CCOCC1)Nc1c2c(nc3ccccc13)N(Cc1ccccc1)CC2,-2,77*,-4,-11,1,0
CCOC(=O)/C=C(\C)Sc1cc(O)c2ccccc2c1O,5,0,9,74*,36*,1
CCN(CC)c1ccc(/C=N/NC(=O)Nc2ccccc2)cc1,8,-20,1,-13,-3,0
COC(=O)c1ccc2c(=O)n(C3CCCCC3)c(SCC#N)nc2c1,-27,74*,-4,12,11,0
OC(c1nc2ccccc2[nH]1)C(O)c1nc2ccccc2[nH]1 (centres undefined),.,.,.,-6,.,0
COC(=O)/C=C/C(=O)N1CCN(c2ccccc2C)CC1,42*[fluorescence artefact?],-32,-7,-4,4,0
Cc1ccc(CN2CCN(CC(=O)N/N=C/c3c[nH]c4ccccc34)CC2)cc1,-4,-2,-18,-1,9,1
Fc1ccc(-c2ccnc3nc(N4CCOCC4)nn23)cc1,2,-9,-15,52*,4,-1
CCCN(C(=O)COC(=O)c1[nH]c(C)c(C(=O)OC)c1C)c1c(N)n(Cc2ccccc2)c(=O)[nH]c1=O,.,.,.,.,.,0
O=C(NCCO)c1nc(C(=O)c2ccccc2)c2ccccc2n1,.,.,.,.,.,0
Cc1[nH]c2ccccc2c1C(=O)COC(=O)c1c(-c2c(F)cccc2Cl)noc1C,2,-1,-4,-15,1,0
Cc1ccc(NC2c3ncccc3C(=O)N2c2ccccc2C)cc1C (centres undefined),91*[fluorescence artefact?],94*,1,30,-1,1
O=C(Nc1ccc(-c2csc(Nc3ccccc3)n2)cc1)c1cc([N+](=O)[O-])cc(C(F)(F)F)c1,2,-5,35*,-33,.,0
CCc1ccc2c(c1)C(NC(C)=O)C(=O)N2CCN1CCOCC1 (centres undefined),.,.,.,60*,.,0
CCOc1cc(CN2CCN(c3cccc(C(F)(F)F)c3)CC2)ccc1OC,-3,70*,17,8,-2,0
CCOC(=O)c1ccc(NC(=O)NCc2ccc(OC)cc2)cc1,0,79*,-7,1,2,0
O=C(NC1CCCCC1)C(c1cccnc1)N(CCc1ccccc1)C(=O)Cc1cccs1 (centres undefined),2,0,1,23,0,1
Cc1cccc(C)c1NC(=O)C1(C)CN(S(C)(=O)=O)CC(=O)N1CCc1c[nH]c2ccccc12 (centres undefined),.,.,.,.,.,-1
Cc1ccc(/C=C/c2onc(C)c2S(=O)(=O)N2CCC(C(=O)NC(C)(C)C)CC2)cc1,.,.,.,-8,.,-1
O=C(O)CCCN1C(=O)/C(=C/C=C/c2ccco2)SC1=S,32*,76*,-64,70,7,1
CC1CC(C)CN(CCOc2cccc(Cl)c2Cl)C1 (centres undefined),-4,52,6,4,-7,-1
Cc1ccn2c(NC(=O)c3ccccc3)c(-c3ccccc3)nc2c1,.,.,.,8,.,-1
SMILES,eIF4E 4G PPI,14-3-3 Bad inh,p47phox inh,SUMO HTRF inh,p97 inhibitor,Tb MetRS inh
CCCCNC(=O)c1ccc(Cn2c(=S)[nH]c3c([nH]c4ccc(OC)cc43)c2=O)cc1,5,12,20,53*,2,0
c1ccc(-c2nnc(-c3ccccc3)o2)cc1,1,14,-57,-3,-6,-1
Cc1ccccc1CN1CCN(CC2CC3C=CC2C3)CC1 (centres undefined),-6,67,-7,0,-2,0
CCCCN(C)C(=O)C1CCCN(S(=O)(=O)c2ccc3c(c2)CC(C)N3C(=O)C2CC2)C1 (centres undefined),.,.,.,7,.,0
Cc1nc2ccc(S(=O)(=O)NC(C(=O)NCc3ccco3)C(C)C)cc2s1 (centres undefined),4,1,121*,-3,3,-1
CCOC(=O)C1(C)CCN1C(=O)c1ccc(SC(F)(F)F)cc1 (centres undefined),.,.,.,.,.,0
Cc1ccc(CN2C(=O)CSCC2(C)C(=O)Nc2c(C)cccc2C)cc1 (centres undefined),.,.,.,.,.,0
COc1ccc(NC(=O)CC2C(=O)N(C)C(=S)N2Cc2ccc3c(c2)OCO3)cc1 (centres undefined),23,-4,-16,-20,3,-1
CCN(CC)C(=O)COc1c(-c2ccco2)oc2ccccc2c1=O,.,.,.,32,.,-1
Cc1cccc(N2CCN(C(=O)c3ccc4nc[nH]c4c3)CC2)c1C,5,-14,-11,-11,-5,0
CC(C)N1CC2=C(OC(N)=C(C#N)C2c2cccnc2)/C(=C/c2cccnc2)C1 (centres undefined),10,9,77*,19,-3,1
N#CN1CCC(NS(=O)(=O)c2ccc(C(F)(F)F)cc2)C1 (centres undefined),.,.,.,.,.,0
Cc1cc(S(=O)(=O)N2CCOCC2)ccc1OCC(=O)NCc1ccccn1,.,.,.,0,.,1
COc1ccc(C2=Nc3ccccc3N(C(=O)c3ccc(C(F)(F)F)cc3)C2C(=O)NCc2ccccc2)cc1 (centres undefined),.,.,.,.,.,0
Cc1ccc(C(O)c2nc3ccccc3n2C(C)C)cc1 (centres undefined),-2,7,71*,15,-3,0
COc1ccccc1NC(=O)c1sc2nc(-c3ccco3)ccc2c1N,2,-2,8,54*,2,0
Cc1nc(-c2cccnc2)sc1C(=O)N/N=C/c1ccccc1Cl,21,87*,-3,-2,8,-1
Cc1ccc(-c2sc(-c3cccnc3)nc2CC(=O)O)cc1,0,75*,-4,9,0,0
CCCc1nc2ccccc2[nH]1,4,-3,-1,-4,7,0
CCCCC1=CC2=CC(=O)C(C)(OC(=O)CC)C(=O)C2=CN1c1ccccc1 (centres undefined),71*,5,-5,6,.,0

# Bioassay records from PubChem BioAssay.
